Positions of bridges follow the written chain, without caps; N, C: chain ends. Non-standard residues stand in square brackets, D forms with d. No end group written: not given here. *: point of attachment. DOTA = O=C(O)CN1CCN(CC(=O)O)CCN(CC(=O)*)CCN(CC(=O)O)CC1; Nle = CCCC[C@H](N)C(=O)O
What was measured:
B16/F1 melanoma cells [1] = experiment: Cellular internalization in B16/F1 melanoma cells; assay type: cell-based; conditions: 25°C
How it was run: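 B16/F1 cells, washed twice in binding medium (DMEM, 25 mM HEPES pH 7.4, 0.2% BSA, 0.3 mM 1,10-phenanthroline), incubated at 25°C for 20, 40, 60, 90 and 120 min (n=3) with ~200,000 cpm HPLC-purified ¹¹¹In-labelled test compound. Cells rinsed in ice-cold 0.2% BSA/0.01 M PBS pH 7.4. Membrane-bound activity stripped with 40 mM sodium acetate pH 4.5, 0.9% NaCl, 0.2% BSA. Internalized activity recovered by 1 N NaOH lysis (5 min). Both fractions gamma-counted.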

[2] = Urinary metabolites by RP-HPLC; assay type: in vivo, mouse; conditions: urine, 2 h post-injection
How it was run: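 A C57 mouse bearing a B16/F1 flank tumour (1×10⁶ cells s.c., 10 days) received 37 MBq (1 mCi) ¹¹¹In-labelled test compound via the tail vein. It was euthanized at 2 h and urine collected. Urine was centrifuged at 16,000g for 5 min, and aliquots were analysed by RP-HPLC using a 20-min 18–28% acetonitrile/20 mM HCl gradient.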

[3] = In vitro serum stability in mouse serum monitored by RP-HPLC; assay type: in vitro ADME; conditions: 37 °C, 24 h
How it was run: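 Test compound was labelled with ¹¹¹In in 0.5 M NH₄OAc pH 4.5 at 75°C for 45 min, and unbound ¹¹¹In was scavenged with EDTA. It was purified by C-18 RP-HPLC (20-min 18–28% acetonitrile gradient in 20 mM HCl). The purified label was incubated in mouse serum at 37°C for 24 h, with degradation monitored by RP-HPLC.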

B16/F1 melanoma cells [4] = experiment: Cellular efflux in B16/F1 melanoma cells; assay type: cell-based; conditions: 2 h after incubating cells in culture medium
How it was run: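 B16/F1 cells were loaded with ¹¹¹In-labelled test compound for 2 h at 25°C, then given 2 ice-cold PBS rinses to remove non-specifically bound activity. Radioactivity released into the culture medium was monitored. At 20, 40, 60, 90 and 120 min, cell-surface and intracellular radioactivity were collected separately and gamma-counted.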

[5] = test system: B16/F1 melanoma-bearing C57 mice; experiment: Biodistribution in B16/F1 melanoma-bearing C57 mice; assay type: in vivo, mouse
[6] = as above; assay type: in vivo, mouse; conditions: female, C57, mouse, urine, iv, 0.037 MBq, total radioactivity, percent injected dose, 0.5 h post-injection
MC1 receptor = conditions: cited from earlier work
[7] = target: melanocortin-1 (MC1) receptor (Mus musculus, UniProt Q01727); conditions: read-out: MC1 receptor binding affinity; B16/F1 cells; ref [17], [21]; cited from earlier work
[8] = test system: B16/F1 melanoma-bearing C57 mice; conditions: mouse, in vivo, 4 h; cited from earlier work

melanocortin-1 (MC1) receptor, sequence (Q01727 whole entry): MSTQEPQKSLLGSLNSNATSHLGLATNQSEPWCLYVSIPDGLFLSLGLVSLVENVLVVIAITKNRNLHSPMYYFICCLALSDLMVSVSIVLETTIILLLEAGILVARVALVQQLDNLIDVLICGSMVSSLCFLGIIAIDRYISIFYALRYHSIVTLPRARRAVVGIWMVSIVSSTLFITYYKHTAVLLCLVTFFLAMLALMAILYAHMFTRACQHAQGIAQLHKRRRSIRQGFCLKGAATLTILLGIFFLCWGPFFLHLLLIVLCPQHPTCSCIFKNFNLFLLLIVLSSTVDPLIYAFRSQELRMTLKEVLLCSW

## CCCC[C@H](NC(=O)CN1CCN(CC(=O)O)CCN(CC(=O)O)CCN(CC(=O)O)CC1)C(=O)N[C@H]1CC(=O)NCCCC[C@@H](C(N)=O)NC(=O)[C@H](Cc2c[nH]c3ccccc23)NC(=O)[C@H](CCCNC(=N)N)NC(=O)[C@@H](Cc2ccccc2)NC(=O)[C@H](Cc2c[nH]cn2)NC1=O [^111In-DOTA-Nle-CycMSHhex, metal not drawn]
B16/F1 melanoma cells [1]; 20 min post incubation
  Cellular uptake activity internalized: 72.9±3.5%
B16/F1 melanoma cells [1]; 120 min post incubation
  Cellular uptake activity internalized: 88.3±0.7%
[2]
  Urinary metabolite analysis by RP-HPLC: remained intact
[3]
  Stability in mouse serum: stable
B16/F1 melanoma cells [4]
  Internalized activity remained inside the cells: 89.5±1.9%
[5]; 10 μg non-radiolabeled NDP-MSH co-injection, 2 h
  Tumor uptake with NDP-MSH co-injection as percent of tumor uptake without: 4.2%
[5]; 2 h post-injection
  Reduction of kidney uptake value by L-lysine co-injection: 30%
  Renal uptake value as percent of that of ^111In-DOTA-GlyGlu-CycMSH: 72.8%
  Tumor uptake value, times that of ^111In-DOTA-GlyGlu-CycMSH: 1.86 times
  Tumor uptake value, times that of ^111In-DOTA-Re(Arg^11)CCMSH: 1.12 times
[5]; 4 h post-injection
  Renal uptake value as percent of that of ^111In-DOTA-GlyGlu-CycMSH: 82.4%
  Tumor uptake value, times that of ^111In-DOTA-Re(Arg^11)CCMSH: 0.98 times
[5]; 24 h post-injection
  Tumor uptake value, times that of ^111In-DOTA-Re(Arg^11)CCMSH: 1.29 times
[5]; 24 h vs 2 h post-injection
  Percent of tumor activity at 2 h post-injection remaining in tumors at 24 h: 54.3%
[6]
  dose excreted at 0.5 h: 57 ± 3.91%

## Ac-Nle-c[Asp-His-DPhe-Arg-Trp-Lys(CONH2)] [MT-II]
MC1 receptor; ref [27], [28]
  MC1 receptor binding affinity compared with native α-MSH peptide: higher MC1 receptor binding affinity
  MC1 receptor dissociation rate compared with native α-MSH peptide: slower MC1 receptor dissociation rate

## DOTA-Gly-Glu-c[Lys-Nle-Glu-His-DPhe-Arg-Trp-Gly-Arg-Pro-Val-Asp] ({DOTA}-GEK[Nle]EH[dF]RWGRPVD; lactam 3-14; not fully specified) [DOTA-GlyGlu-CycMSH]
[7]
  IC50: 0.9 nM

## [Ac-Nle^4,Asp^5,D-Phe^7,Lys^11(pz-^99mTc(CO)3)]α-MSH4–11
[8]
  Melanoma uptake: 4.24 ± 0.94 %ID/g

## [Nle^4, D-Phe^7]- α-MSH [NDP-MSH]
MC1 receptor; stated without reference
  Affinity for the MC1 receptor present on the melanoma cells: picomolar

## ^99mTc(CO)3-pz-βAla-Nle-cyclo[Asp-His-D-Phe-Arg-Trp-Lys]-NH2
[8]
  Kidneys uptake: 32.12 ± 1.57 %ID/g
  Liver uptake: 22.86 ± 1.17 %ID/g
  Melanoma uptake: 11.31 ± 1.81 %ID/g
